hERG rescue – compounds protecting human hERG from proarrhythmic drug block; Q12809; hit rate 0.51% among 310,000; activation (rescue from dofetilide block), less the hit threshold, % at 10 µM; AID 1511; CHO-hERG, FluxOR thallium flux, dofetilide IC70 present;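 active means activation above the mean of controls blocked by dofetilide plus 5 SD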;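 further: thallium influx through hERG after potassium depolarization seen as dye fluorescence rise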
KCNQ1 act – human KCNQ1 channel potentiation or activation; P51787; hit rate 0.35% among 310,000; CHO-K1 KCNQ1, thallium flux FluxOR fluorescence; hits give high values; B-score at 10 µM; AID 2648;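 active means fluorescence ratio B-score, a plate-corrected score, at least three library SD, with initial intensity B-score within 5 SD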
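System: Stable KCNQ1 CHO-K1 line | Incubation: 90 min dye loading and 20 min compound exposure, both at room temperature | Measure: Ratio B score | Medium: Assay buffer for compound exposure, DMSO matched across wells | Compound dosing: Single-concentration screen | Probe or stimulus: K+/Tl+ depolarizing stimulus | Measured by: Kinetic FluxOR fluorescence, 10 s baseline plus 110 s post-stimulus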
KCNK3 block – human KCNK3 channel inhibition, primary screen | B-score at 10 µM | hit rate 0.84% among 340,000 | CHO-KCNK3 thallium flux, FluxOR fluorescence; hits give low values | AID 602410;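 active means B-score under library mean minus 4 SD, starting fluorescence ratio at most library mean plus 5 SD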;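 further: more negative B-score means stronger inhibition of thallium flux through KCNK3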
KCNK9 inh – human KCNK9 channel inhibition | Q9NPC2 | HEK293 KCNK9, FluxOR thallium flux fluorescence; hits give low values | B-score at 10 µM | hit rate 1.2% among 310,000 | AID 488922;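 active means ratio B-score over 3 SD below the library mean, with starting fluorescence within 5 SD of its mean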;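 further: negative B-score means less thallium flux so channel inhibition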
KCC2 mod – KCC2 (human) Cl- transport modulation; Q9H2X9; KCC2 cells, thallium flux FluoZin-2 fluorescence; B-score of Tl+ flux slope (higher = more flux/activation; lower = inhibition) at 10 µM; hit rate 2.2% among 190,000; AID 1456;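 active means thallium flux slope and its plate-corrected score both differing from the plate sample mean at a set confidence after two filtering rounds, in either direction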;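 further: slope of fluorescence scaled to starting intensity during 10 to 20 s after thallium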
KCNQ1 block – blocks the human KCNQ1 potassium channel. hit rate 1.3% among 310,000. B-score at 10 µM. CHO-K1 KCNQ1, FluxOR thallium flux fluorescence; hits give high values. AID 2642. P51787;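 active means compounds whose thallium flux B-score, printed positive for inhibition, exceeds three library SD while starting fluorescence stays within three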;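 further: channel opened by potassium depolarization with thallium stimulus after 20 min compound exposure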
The depositor's hits bear a star; i = inactive; . = not tested or not shown. Only some compounds are listed: those with a hit (about 4.1% of all), similar ones and a draw of the others.

SMILES	hERG rescue	KCNQ1 act	KCNK3 block	KCNK9 inh	KCC2 mod	KCNQ1 block
CC(=Nc1cccc(C)c1)c1sc2ccccc2c1O	-2	i	i	-7*	-0.2	i
CCOP(=O)(NC12CC3CC(CC(C3)C1)C2)NC12CC3CC(CC(C3)C1)C2	-4	i	i	i	.	i
CC[C@@H](C)[C@H](N)C(=O)NC[C@H]1O[C@@H](n2cnc3c(N)ncnc32)[C@H](O)[C@@H]1O	.	.	i	.	.	.
Cc1n[nH]c(=O)c2c(NC(=O)CSc3c(Cl)cccc3Cl)oc(C)c12	-10	i	i	i	.	i
O=C1C(SCCO)=C(SCCO)C(=O)c2ccccc21	.	.	-15*	.	.	.
CCOc1ccc(N2CC(C(=O)Nc3ccc(S(=O)(=O)Nc4nccs4)cc3)CC2=O)cc1 (stereo not given)	-7	i	i	i	.	i
COc1ccc2[nH]c(=O)c(CN(CCc3ccccc3)Cc3nnnn3CC3CCCO3)cc2c1 (stereo not given)	-9	i	i	i	0.09	i
CCOC(=O)C1CCCN(C(=O)C2CCN(S(=O)(=O)c3ccc4ccccc4c3)CC2)C1 (stereo not given)	-16	10*	i	i	.	i
CCOc1ccc(-c2cnc(NCc3cccc4ccccc34)n2CCOC)cc1	-30	i	-9.5*	i	.	10*
CCOc1ccc(/C=N/NC(=O)Cc2ccccc2)cc1CN1CC2CC(C1)c1cccc(=O)n1C2 (stereo not given)	.	.	i	.	.	.
Cn1c2ccccc2c(=O)c2c(=O)n(-c3ccc(F)cc3)c(-c3cccs3)nc21	-2	i	i	i	-0.056	i
O=C(N/N=C/c1cn(-c2ccccc2)nc1-c1cc2ccccc2o1)c1cccnc1	-13	i	i	i	-1.3	6*
Cc1ccc(C(=O)N2CC(=O)NC(=O)C2)cc1	5.3*	i	i	i	.	i
COC(=O)c1cc(=O)n(Cc2ccco2)c(=Nc2ccc(F)c(Cl)c2)s1	-6	i	i	i	.	7*
O=C(NC(=S)Nc1nc2c(s1)CSc1ccccc1-2)c1ccccc1	29*	28*	i	i	.	i
O=C(NCc1ccc(-c2nc3ccccc3s2)cc1)c1ccco1	-7	i	i	i	0.61	i
Cc1ccccc1-c1cccc([C@@H]2C[C@H]3[C@H](CON3C)CN2Cc2cc(Cl)cc(Cl)c2)c1	.	.	i	.	.	.
CCOc1cc(-c2nccc3cc(OC)c(OC)cc23)cc(OCC)c1OCC	-3	i	i	i	.	i
Cc1cc(=O)n(C(C)c2ccccc2)n1C(C)c1ccccc1 (stereo not given)	.	.	i	.	.	.
CC1C(=O)C(C)C(c2ccc(Cl)cc2)NC1c1ccc(Cl)cc1 (stereo not given)	-7	i	i	i	.	7*
Cc1ccc(-c2n[nH]c(=S)n2/N=C/c2ccc(C)s2)cc1	-6	i	i	i	5.6*	i
COc1ccc(NC(=O)c2c(NC(=O)CNCc3ccco3)sc3c2CCC3)c(OC)c1	-11	i	i	i	-0.22	7*
COc1cccc(-c2ncc3ccccc3c2COC(=O)CCCC(=O)O)c1	.	.	i	.	.	.
COc1cc(/C=C/c2nc(N)nc(-c3ccccc3O)n2)cc(OC)c1OC	-13	i	i	-7.7*	-0.026	i
Cc1cc(N/C=C\c2nnnn2-c2ccccc2)no1	-5	i	i	i	-0.28	i
SMILES	hERG rescue	KCNQ1 act	KCNK3 block	KCNK9 inh	KCC2 mod	KCNQ1 block
O=C(Nc1nc2c(F)cccc2s1)C1CC1	-4	i	i	i	.	i
CCCN(CC(=O)Nc1ccc(NC(C)=O)cc1)CC(=O)Nc1ccc(F)c(F)c1F	-16	i	i	i	.	i
Cc1ccc(S(=O)(=O)NC(CC(C)C)C(=O)Oc2ccc3c4c(c(=O)oc3c2)CCC4)cc1 (stereo not given)	-7	i	i	i	-0.7	6*
CN(/N=C/c1cccc(Br)c1)C1=NS(=O)(=O)c2ccccc21	-10	i	i	i	.	i
CCN(C(=O)CSc1nnc(-c2ccccc2Cl)n1N)c1c(N)n(Cc2ccccc2)c(=O)[nH]c1=O	.	.	i	.	.	.
COCCn1cnnc1SCC(=O)Nc1ccc(N2CCCCC2)cc1	.	.	i	.	.	.
COCCOC(=O)c1c(C)oc2ccc(NS(=O)(=O)c3ccccc3)cc12	-6	i	i	i	-0.026	i
Cc1noc(C)c1CSCC(=O)N(C)CC(=O)Nc1ccccc1Cl	-10	i	i	i	.	i
Cn1ncc2c(NCCc3ccccc3)nc(Cl)nc21	.	.	i	.	.	.
O=c1[nH]c(-c2cccnc2)nc2sc(-c3ccccc3)cc12	6.9*	i	i	i	-0.48	i
N#CCCn1nc(-c2ccc(Cl)cc2)cc1Nc1ccccc1NC(=O)C(F)(F)F	-14	i	i	i	-0.038	6*
COc1ccc(C(=O)NCC(=O)OCC(=O)N2CC(C)OC(C)C2)cc1OC (stereo not given)	.	.	i	.	.	.
COc1ccc(-c2cc(C(=O)OCC(=O)N3CCOCC3)c3ccccc3n2)cc1	.	.	i	.	.	.
COc1ccc(C)cc1NC(=S)NNC(=O)c1ccccc1Cl	.	.	i	.	.	.
COc1ccc2cc(CN(CCc3ccccc3)Cc3nnnn3Cc3ccco3)c(=O)[nH]c2c1	-11	i	i	i	-3.1*	i
C=CCN=c1scc(-c2ccccc2)n1/N=C/c1ccccn1	-12	i	i	i	-4.1*	i
NNC(=O)c1cc(C23CC4CC(CC(C4)C2)C3)nc2ccccc12	-10	i	i	i	.	6*
Cc1ccc(C)c(Cn2c(O)c(N=NC(=S)Nc3ccccc3F)c3ccccc32)c1	4.7*	i	i	i	4	i
COc1cc(OC)c(NC(=O)c2cc3ccccc3cc2O)cc1Cl	.	.	-9.2*	.	.	.
Cn1c(=O)c2c(nc(N/N=C/c3ccc(OC(=O)c4ccco4)cc3)n2Cc2ccccc2Cl)n(C)c1=O	-6	i	i	i	0.11	7*
OC(CSc1ccccc1)CN1CCN(c2ccc(Cl)cc2)CC1 (stereo not given)	.	.	i	.	.	.
Cc1ccc(S(=O)(=O)N2CCOCC2)cc1NC(=O)CSc1nnc(COc2ccccc2F)n1N	.	.	i	.	.	.
COc1cccc(/C=N/n2c(-c3cccs3)n[nH]c2=S)c1	1	i	i	i	24*	i
CCC1=C(OC(=O)N(CC)CC)N2C(=O)OC(=NCCc3c[nH]c4ccccc34)[C@]2(Cc2ccccc2)[C@H]2C1=CC[C@H]1C(=O)N(CC)C(=O)[C@H]12	-11	i	i	-6.8*	-0.6	i
COc1ccc(Cc2c(N)nc(C)nc2N)cc1	-14	i	i	i	0.73	i
COc1cccc(CNC23CC4CC(CC(C4)C2)C3)c1OCc1ccccc1	-11	i	i	i	-0.45	6*
COc1ccc(CCNCC2C(Oc3ccc(Cl)cc3)C(=O)N2c2ccccc2C)cc1OC (stereo not given)	-13	i	i	-6.8*	0.11	i
